In brackets after ≈: the same amount, converted by molar mass. *1 amine or outer side, *2 acyl side, *3 side chain or, on linkers, in order; H or OH if unused. Where a SMILES comes first, the peptide text is derived from it. Bridges are numbered along the chain shown (N, C = ends). Roman numbers before positions name the chains, in order. [ ]: non-standard residue; d: D form. Actinocin(9to1) = Cc1c2oc3c(C)ccc(C(=O)[*:1])c3nc-2c(C(=O)[*:2])c(N)c1=O; NMeV = CN[C@H](C(=O)O)C(C)C; Sar = CNCC(=O)O
Columns and labels:
P388 [1] = assay: Antitumor activity against mouse P388 cells allografted in BDF1 hybrid mouse assessed as increase of host life span at 500 ug/kg qd for 4 days; format: functional; settings: P388, 96 h
Outline: (§1)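 P388 leukemia, 10⁶ cells, implanted ip in male BDF₁ mice, seven per group. Compounds given in saline once daily on four successive days starting 1 day after implantation (qd 1-4).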

[2] = Cytotoxicity against human CCRF-CEM cells; format: cell-based; settings: read-out: ID50 (the source's name)
Outline: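 In vitro growth-inhibition assay on human lymphoblastic leukemia CCRF-CEM cells grown in suspension culture. The values are relative cytotoxicity.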

P388 [3] = assay: Antitumor activity against mouse P388 cells allografted in BDF1 hybrid mouse assessed as increase of host life span at 200 ug/kg qd for 4 days; format: functional; settings: P388, 96 h; outline: as §1
P388 [4] = assay: Antitumor activity against mouse P388 cells allografted in BDF1 hybrid mouse assessed as increase of host life span at 150 ug/kg qd for 4 days; format: functional; settings: P388, 96 h; outline: as §1
P388 [5] = assay: Antitumor activity against mouse P388 cells allografted in BDF1 hybrid mouse assessed as increase of host life span at 225 ug/kg qd for 4 days; format: functional; settings: P388, 96 h; outline: as §1
P388 [6] = assay: Antitumor activity against mouse P388 cells allografted in BDF1 hybrid mouse assessed as increase of host life span at 800 ug/kg qd for 4 days; format: functional; settings: P388, 96 h; outline: as §1
P388 [7] = assay: Antitumor activity against mouse P388 cells allografted in BDF1 hybrid mouse assessed as increase of host life span at 75 ug/kg qd for 4 days; format: functional; settings: P388, 96 h; outline: as §1
P388 [8] = assay: Antitumor activity against mouse P388 cells allografted in BDF1 hybrid mouse assessed as increase of host life span at 450 ug/kg qd for 4 days; format: functional; settings: P388, 96 h; outline: as §1
P388 [9] = assay: Antitumor activity against mouse P388 cells allografted in BDF1 hybrid mouse assessed as increase of host life span at 1500 ug/kg qd for 4 days; format: functional; settings: P388, 96 h; outline: as §1

| Compound | CC50 [2] [µg/mL] | other results |
| --- | --- | --- |
| Cc1c2oc3c(C)c(NCc4ccc(C(=O)O)cc4)cc(C(=O)N[C@@H]4C(=O)N[C@H](C(C)C)C(=O)N5CCC[C@H]5C(=O)N(C)CC(=O)N(C)[C@@H](C(C)C)C(=O)O[C@@H]4C)c3nc-2c(C(=O)N[C@@H]2C(=O)N[C@H](C(C)C)C(=O)N3CCC[C@H]3C(=O)N(C)CC(=O)N(C)[C@@H](C(C)C)C(=O)O[C@@H]2C)c(N)c1=O | 0.26 (≈ 0.185 µM) | ILS at 0.5 mg/kg (P388 [1]): 123% |
| Cc1c2oc3c(C)c(NCc4ccc[nH]4)cc(C(=O)N[C@@H]4C(=O)N[C@H](C(C)C)C(=O)N5CCC[C@H]5C(=O)N(C)CC(=O)N(C)[C@@H](C(C)C)C(=O)O[C@@H]4C)c3nc-2c(C(=O)N[C@@H]2C(=O)N[C@H](C(C)C)C(=O)N3CCC[C@H]3C(=O)N(C)CC(=O)N(C)[C@@H](C(C)C)C(=O)O[C@@H]2C)c(N)c1=O | 0.26 (≈ 0.193 µM) | ILS at 0.2 mg/kg (P388 [3]): 90% |
| Cc1c2oc3c(C)c(NCc4ccco4)cc(C(=O)N[C@@H]4C(=O)N[C@H](C(C)C)C(=O)N5CCC[C@H]5C(=O)N(C)CC(=O)N(C)[C@@H](C(C)C)C(=O)O[C@@H]4C)c3nc-2c(C(=O)N[C@@H]2C(=O)N[C@H](C(C)C)C(=O)N3CCC[C@H]3C(=O)N(C)CC(=O)N(C)[C@@H](C(C)C)C(=O)O[C@@H]2C)c(N)c1=O | 0.26 (≈ 0.193 µM) | ILS at 0.2 mg/kg (P388 [3]): 90% |
| Cc1c2oc3c(C)c(NCc4ccc(Cl)c(Cl)c4)cc(C(=O)N[C@@H]4C(=O)N[C@H](C(C)C)C(=O)N5CCC[C@H]5C(=O)N(C)CC(=O)N(C)[C@@H](C(C)C)C(=O)O[C@@H]4C)c3nc-2c(C(=O)N[C@@H]2C(=O)N[C@H](C(C)C)C(=O)N3CCC[C@H]3C(=O)N(C)CC(=O)N(C)[C@@H](C(C)C)C(=O)O[C@@H]2C)c(N)c1=O | 0.22 (≈ 0.154 µM) | ILS at 0.5 mg/kg (P388 [1]): 192% |
| Cc1c2oc3c(C)c(N)cc(C(=O)N[C@@H]4C(=O)N[C@H](C(C)C)C(=O)N5CCC[C@H]5C(=O)N(C)CC(=O)N(C)[C@@H](C(C)C)C(=O)O[C@@H]4C)c3nc-2c(C(=O)N[C@@H]2C(=O)N[C@H](C(C)C)C(=O)N3CCC[C@H]3C(=O)N(C)CC(=O)N(C)[C@@H](C(C)C)C(=O)O[C@@H]2C)c(N)c1=O | 0.085 (≈ 0.0669 µM) | ILS at 0.15 mg/kg (P388 [4]): 164% |
| Cc1c2oc3c(C)c(NCc4cccc(Oc5ccccc5)c4)cc(C(=O)N[C@@H]4C(=O)N[C@H](C(C)C)C(=O)N5CCC[C@H]5C(=O)N(C)CC(=O)N(C)[C@@H](C(C)C)C(=O)O[C@@H]4C)c3nc-2c(C(=O)N[C@@H]2C(=O)N[C@H](C(C)C)C(=O)N3CCC[C@H]3C(=O)N(C)CC(=O)N(C)[C@@H](C(C)C)C(=O)O[C@@H]2C)c(N)c1=O | 0.28 (≈ 0.193 µM) | ILS at 0.225 mg/kg (P388 [5]): 130% |
| Cc1c2oc3c(C)c(NCc4ccccc4)cc(C(=O)N[C@@H]4C(=O)N[C@H](C(C)C)C(=O)N5CCC[C@H]5C(=O)N(C)CC(=O)N(C)[C@@H](C(C)C)C(=O)O[C@@H]4C)c3nc-2c(C(=O)N[C@@H]2C(=O)N[C@H](C(C)C)C(=O)N3CCC[C@H]3C(=O)N(C)CC(=O)N(C)[C@@H](C(C)C)C(=O)O[C@@H]2C)c(N)c1=O | 0.25 (≈ 0.184 µM) | ILS at 0.8 mg/kg (P388 [6]): 108% |
| Cc1c2oc3c(C)ccc(C(=O)N[C@@H]4C(=O)N[C@H](C(C)C)C(=O)N5CCC[C@H]5C(=O)N(C)CC(=O)N(C)[C@@H](C(C)C)C(=O)O[C@@H]4C)c3nc-2c(C(=O)N[C@@H]2C(=O)N[C@H](C(C)C)C(=O)N3CCC[C@H]3C(=O)N(C)CC(=O)N(C)[C@@H](C(C)C)C(=O)O[C@@H]2C)c(N)c1=O [DACTINOMYCIN] (I: T[dV]P[Sar][NMeV] / II: T[dV]P[Sar][NMeV]; ester I:1-I:C, II:1-II:C; linker I:N-II:N via Actinocin(9to1)) | 0.01 (≈ 0.00797 µM) | ILS at 0.075 mg/kg (P388 [7]): 122% |
| Cc1c2oc3c(C)c(NCc4ccccn4)cc(C(=O)N[C@@H]4C(=O)N[C@H](C(C)C)C(=O)N5CCC[C@H]5C(=O)N(C)CC(=O)N(C)[C@@H](C(C)C)C(=O)O[C@@H]4C)c3nc-2c(C(=O)N[C@@H]2C(=O)N[C@H](C(C)C)C(=O)N3CCC[C@H]3C(=O)N(C)CC(=O)N(C)[C@@H](C(C)C)C(=O)O[C@@H]2C)c(N)c1=O | 0.26 (≈ 0.191 µM) | ILS at 0.45 mg/kg (P388 [8]): 145% |
| CCCCCCCCNc1cc(C(=O)N[C@@H]2C(=O)N[C@H](C(C)C)C(=O)N3CCC[C@H]3C(=O)N(C)CC(=O)N(C)[C@@H](C(C)C)C(=O)O[C@@H]2C)c2nc3c(C(=O)N[C@@H]4C(=O)N[C@H](C(C)C)C(=O)N5CCC[C@H]5C(=O)N(C)CC(=O)N(C)[C@@H](C(C)C)C(=O)O[C@@H]4C)c(N)c(=O)c(C)c-3oc2c1C | 0.27 (≈ 0.195 µM) | ILS at 1.5 mg/kg (P388 [9]): 73% |
| Cc1c2oc3c(C)c(NCc4ccc(C(F)(F)F)cc4)cc(C(=O)N[C@@H]4C(=O)N[C@H](C(C)C)C(=O)N5CCC[C@H]5C(=O)N(C)CC(=O)N(C)[C@@H](C(C)C)C(=O)O[C@@H]4C)c3nc-2c(C(=O)N[C@@H]2C(=O)N[C@H](C(C)C)C(=O)N3CCC[C@H]3C(=O)N(C)CC(=O)N(C)[C@@H](C(C)C)C(=O)O[C@@H]2C)c(N)c1=O | 0.26 (≈ 0.182 µM) | ILS at 0.5 mg/kg (P388 [1]): 100% |

Reference: ChEMBL document CHEMBL3244394, “N7-Substituted 7-aminoactinomycin D analogues. Synthesis and biological properties” (J Med Chem, 1978)
